An excerpt weighted towards active compounds, which were near 2.9% of everything screened.
PRMT1 FP inh: blocks human protein arginine methyltransferase 1; recombinant PRMT1, activity-based probe fluorescence polarization; actives 1.3% (n = 370,000); inhibition, % at 2.79 µM;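 active means inhibition above about 21% made by adding two undisclosed values, limit read from the data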
core dimer inh: HCV core protein dimerization inhibition. AID 1899. TR-FRET GST/Flag-core106 dimerization, 1536-well. actives 0.33% (n = 300,000). inhibition, % at 5 µM;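 active means inhibition above the mean of all tested compounds plus 3 SD, set per screening campaign, cut at about 45% in these data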
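Assay system: tagged HCV core106 pair (GST and Flag); medium: KF-containing HEPES buffer, pH 7.45, DTT, CHAPS, BSA; also added: Eu donor and XL665 acceptor anti-tag antibodies; dosing: 5 µM single dose; timing: compound-protein-antibody incubation 4 h at 22.5 °C; signal: TR-FRET 671 and 617 nm emission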
APOBEC3G inh: inhibitors of human APOBEC3G DNA deaminase. Q9HC16. recombinant A3G, ssDNA deamination FAM/TAMRA fluorescence. inhibition, % at 20 µM. actives 0.28% (n = 330,000). AID 493012;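 active means inhibition of at least 40% at 20 µM, with no more than 30% in the related APOBEC3A deaminase screen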
NS3 helicase inh: blocks Hepatitis C virus NS3 helicase unwinding; NS3 helicase DNA unwinding, Cy5 molecular beacon fluorescence; inhibition, % at 10.9 µM; actives 0.56% (n = 290,000); AID 1800;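 active means inhibition above the mean of all tested compounds plus 3 SD, set per campaign, cut at about 35% in these data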
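Measured by: Cy5 fluorescence, 0 and 60 min reads / Assay system: NS3 helicase fragment of HCV / Control set: low DMSO, high thioflavine S at 110 µM / Times: 1 h reaction at 25 °C, ATP-initiated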
ABHD5 PLIN5 PPI: blocks binding of human ABHD5 to perilipin-5; inhibition, % at 4 µM; Q00G26+Q8WTS1; actives 0.78% (n = 360,000); Split G. princeps luciferase complementation, luminescence, 4 h;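 active means inhibition above the mean inhibition across every tested compound plus 3 SD, cut at about 22% in these data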
A3A deaminase: human APOBEC3A DNA deaminase inhibition | inhibition, % at 20 µM | recombinant A3A, FAM/TAMRA ssDNA deamination fluorescence | P31941 | AID 493011 | actives 0.41% (n = 330,000);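 active means at least 40% inhibition at 20 µM here, with at most 30% in a related deaminase screen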
NS3 hel confirm: confirmation of Hepatitis C virus NS3 helicase inhibitors; actives 31% (n = 1,600); shares compounds with NS3 helicase inh; AID 1943; NS3 helicase DNA unwinding, Cy5 molecular beacon fluorescence; inhibition, % at 10.9 µM;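 active means inhibition above the mean of all tested compounds plus 3 SD, cutoff set per campaign, cut at about 36% in these data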
FID counter trip: displaces DNA intercalator in HCV helicase counter-screen. DNA fluorescent intercalator displacement, fluorescence. inhibition, % at 7.9 µM. actives 4% (n = 1,600). shares compounds with NS3 helicase inh; in the data active means inhibition above about 37%;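 further: higher means more displacement of ethidium bromide from the DNA hairpin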
Numbers stand for hits; n = inactive; x = no result given.

SMILES | PRMT1 FP inh | core dimer inh | APOBEC3G inh | NS3 helicase inh | ABHD5 PLIN5 PPI | A3A deaminase | NS3 hel confirm | FID counter trip
CC[n+]1c(/C=C/C=C/N(C(C)=O)c2ccccc2)sc2cc(OC)ccc21 | n | n | x | n | x | x | x | x
COC(=O)c1ccc(C(=O)N2CCCCCC2(C)C(=O)NC(C)C)cc1 (stereo not drawn) | n | x | x | x | n | x | x | x
CN(C)c1ccc(/C=C/c2ccc3c4ccccc4ccc3[n+]2-c2ccccc2)cc1 | n | x | x | 62.7 | 36.8 | x | 90.6 | 101.0
O=c1cc(-c2ccc([N+](=O)[O-])cc2)nc2cc(-c3ccc(Cl)cc3)[nH]n12 | x | n | x | 48 | x | x | n | n
Cc1ccccc1S(=O)(=O)N(C)C[C@H]1OCc2cnnn2CCCC(=O)N([C@H](C)CO)C[C@H]1C | n | x | x | x | n | x | x | x
COc1ccc2c(c1)O/C(=C\c1ccco1)C2=O | n | n | n | 44 | n | n | n | n
CCCCNC(=O)[C@H]1C[C@H]1[C@@H](O)[C@H](CO)NC(=O)[C@H](CC(C)C)NC(=O)OC(C)(C)C | x | n | n | 36 | n | n | n | n
Cc1cccc(N2CCN(S(=O)(=O)c3ccc4[nH]c(=O)ccc4c3)CC2)c1C | n | n | n | n | n | n | x | x
Oc1ccc(CNc2ccccc2F)c2cccnc12 | n | n | n | n | n | n | x | x
O=C1/C(=C\c2ccco2)SC(=S)N1C1CCCCC1 | x | n | n | 38.9 | x | n | 50.8 | n
O=C(O)CCCN1C(=O)/C(=C/C=C/c2ccco2)SC1=S | 42 | 75 | n | 73 | n | n | 76 | n
C[C@@H](CSc1ccccc1)CN1CC[C@H](O)CCC1=O | n | n | n | 44.2 | n | n | n | n
CCOC(=O)[C@H]1[C@H]2COc3ccc(C)cc3[C@@H]2N2C(=O)CN(Cc3ccc(Cl)cc3)C(=O)[C@@]12C | n | x | n | x | n | n | x | x
Cc1ncc(CO)c2c1Oc1nc(-c3ccccc3)nc(SCC(=O)Nc3cccc(O)c3)c1C2 | n | n | n | n | n | n | x | x
CCc1ccc(CCNC(=O)OCCCN2CCC3(CCC(C)CC3)C2=O)cc1 (stereo not drawn) | n | x | x | x | x | x | x | x
CC1(C(=O)NCc2cccc3ccccc23)CCN1Cc1ccccc1OC(F)F (stereo not drawn) | n | x | x | x | n | x | x | x
CC(=O)c1ccc(NC(=O)c2ccc3nc(-c4ccco4)c(-c4ccco4)nc3c2)cc1 | x | 78 | n | 39 | n | n | 78 | n
COc1ccc(-c2nc3c(c(SCC(=O)Nc4cccc(O)c4)n2)Cc2c(CO)cnc(C)c2O3)cc1 | n | 71 | n | 70 | 33 | n | n | n
Cc1cccc(NC(=O)c2ccccc2OCC(=O)N2CCCC2)c1C | x | n | n | 40 | x | n | n | n
COc1ccc(CN(C(=O)Cc2c[nH]c3ccccc23)C(C(=O)NC2CCCCC2)c2ccc(C)o2)cc1 (stereo not drawn) | n | n | n | 65.4 | n | n | n | n
CCCCCCCc1nn2c(=O)cc(O)nc2s1 | n | n | n | 36 | n | n | n | n
COc1cc(/C=N/NC(=O)[C@H](Cc2c[nH]c3ccccc23)NC(=O)OCC(C)C)cc([N+](=O)[O-])c1O | n | n | n | 50 | n | n | 59 | n
CC(=O)NC(c1ccccc1)c1nc(-c2ccc(Cl)cc2)cs1 (stereo not drawn) | n | x | x | x | n | x | x | x
CCN(CC)S(=O)(=O)c1cc(NC(=O)Cc2ccc(S(=O)(=O)N3CCOCC3)s2)ccc1Cl | n | x | x | x | n | x | x | x
O=c1[nH]c(=O)n2c(c1-c1ccccc1)OC(CBr)C2 (stereo not drawn) | n | x | x | x | n | x | x | x
O=c1[nH]c(=S)[nH]c2c1C(c1ccc(Br)cc1)c1c([nH]c(=S)[nH]c1=O)O2 | 45 | n | x | 43 | n | x | 75 | n
CCCC(c1c(C)n(C)n(-c2ccccc2)c1=O)c1c(C)n(C)n(-c2ccccc2)c1=O | n | n | n | n | n | n | x | x
CCCc1cc(=O)n2[nH]c(-c3ccc(Cl)cc3)cc2n1 | n | n | n | n | n | n | x | x
CC(C)C[C@H]1CN(CCCC[C@H]2CNC(=O)C(=O)N2CCc2ccccc2)C(=O)C(=O)N1CC1CCCCC1 | n | x | x | x | n | x | x | x
CC(C)(C)C(=O)/C=c1\[nH]c(=O)/c(=C\c2ccc(F)cc2)s1 | n | n | n | n | n | n | x | x

Compound activity from PubChem.
